# Results as given in ChEMBL document CHEMBL3227952, “Potential organ- or tumor-imaging agents. 18. Radioiodinated diamines and bisquaternaries” (J Med Chem, 1979).
# What was measured:
# Conditions in all cases: in vivo
# [1] = Drug uptake in Sprague-Dawley rat intervertebral disk at 6.3 uCi, iv after 0.5 hrs by liquid scintillation counting; type: ADME, organism-based
# In short: (§1)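 Adult male Sprague-Dawley rats (200–420 g) got ¹⁴C-labelled bisquaternary (20.9 µCi/mg) in saline, 0.1 mL, by tail vein under ether anesthesia. Five rats per time point were exsanguinated under ether. Organs were excised, rinsed, blotted and weighed. Duplicate samples underwent liquid scintillation counting, with quench corrected by the external standard-channels ratio. Results are % administered dose/g, mean ± SEM.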
# Testes [2] = assay: Drug uptake in Sprague-Dawley rat testes at 6.3 uCi, iv after 2 hrs by liquid scintillation counting; type: ADME, organism-based, Testis
# In short: (§2)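 [¹⁴C]Hexamethonium diiodide in saline (15 mg/5.0 mL), 20.9 μCi/mg, 0.1 mL injected into the tail vein of ether-anesthetized adult male Sprague-Dawley rats (200–420 g). At 0.5 or 2 h rats were exsanguinated under ether and organs excised, rinsed, blotted and weighed. Duplicate samples were counted by liquid scintillation, with quench corrected by external standard-channels ratio. Results are % administered dose/g, mean ± SEM, five rats.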
# Blood [3] = assay: Drug uptake in Sprague-Dawley rat blood at 6.3 uCi, iv after 0.5 hrs by liquid scintillation counting; type: ADME, organism-based; in short: as §1
# Liver [4] = assay: Drug uptake in Sprague-Dawley rat liver at 6.3 uCi, iv after 0.5 hrs by liquid scintillation counting; type: ADME, organism-based; in short: as §1
# [5] = Drug uptake in Sprague-Dawley rat trachea at 6.3 uCi, iv after 0.5 hrs by liquid scintillation counting; type: ADME, organism-based; in short: as §2
# Blood [6] = assay: Drug uptake in Sprague-Dawley rat blood at 6.3 uCi, iv after 2 hrs by liquid scintillation counting; type: ADME, organism-based; in short: as §1
# Brain [7] = assay: Drug uptake in Sprague-Dawley rat brain at 6.3 uCi, iv after 0.5 hrs by liquid scintillation counting; type: ADME, organism-based; in short: as §1
# Lung [8] = assay: Drug uptake in Sprague-Dawley rat lung at 6.3 uCi, iv after 0.5 hrs by liquid scintillation counting; type: ADME, organism-based; in short: as §1
# Pancreas [9] = assay: Drug uptake in Sprague-Dawley rat pancreas at 6.3 uCi, iv after 0.5 hrs by liquid scintillation counting; type: ADME, organism-based; in short: as §1
# Spleen [10] = assay: Drug uptake in Sprague-Dawley rat spleen at 6.3 uCi, iv after 0.5 hrs by liquid scintillation counting; type: ADME, organism-based; in short: as §2
# Testes [11] = assay: Drug uptake in Sprague-Dawley rat testes at 6.3 uCi, iv after 0.5 hrs by liquid scintillation counting; type: ADME, organism-based, Testis; in short: as §2
# [12] = Drug uptake in Sprague-Dawley rat diaphragm at 6.3 uCi, iv after 2 hrs by liquid scintillation counting; type: ADME, organism-based; in short: as §1
# Pancreas [13] = assay: Drug uptake in Sprague-Dawley rat pancreas at 6.3 uCi, iv after 2 hrs by liquid scintillation counting; type: ADME, organism-based; in short: as §1
# [14] = Drug uptake in Sprague-Dawley rat intervertebral disk at 6.3 uCi, iv after 2 hrs by liquid scintillation counting; type: ADME, organism-based; in short: as §1
# Thyroid gland [15] = assay: Drug uptake in Sprague-Dawley rat thyroid at 6.3 uCi, iv after 0.5 hrs by liquid scintillation counting; type: ADME, organism-based; in short: as §2
# Thyroid gland [16] = assay: Drug uptake in Sprague-Dawley rat thyroid at 6.3 uCi, iv after 2 hrs by liquid scintillation counting; type: ADME, organism-based; in short: as §2
# Adrenal [17] = assay: Drug uptake in Sprague-Dawley rat adrenal at 6.3 uCi, iv after 0.5 hrs by liquid scintillation counting; type: ADME, organism-based, Adrenal gland; in short: as §1
# [18] = Drug uptake in Sprague-Dawley rat meninges at 6.3 uCi, iv after 2 hrs by liquid scintillation counting; type: ADME, organism-based; in short: as §1
# Adrenal [19] = assay: Drug uptake in Sprague-Dawley rat adrenal at 6.3 uCi, iv after 2 hrs by liquid scintillation counting; type: ADME, organism-based, Adrenal gland; in short: as §1
# Heart [20] = assay: Drug uptake in Sprague-Dawley rat heart at 6.3 uCi, iv after 2 hrs by liquid scintillation counting; type: ADME, organism-based; in short: as §1
# Liver [21] = assay: Drug uptake in Sprague-Dawley rat liver at 6.3 uCi, iv after 2 hrs by liquid scintillation counting; type: ADME, organism-based; in short: as §1
# Kidney [22] = assay: Drug uptake in Sprague-Dawley rat kidney at 6.3 uCi, iv after 2 hrs by liquid scintillation counting; type: ADME, organism-based; in short: as §1
# Kidney [23] = assay: Drug uptake in Sprague-Dawley rat kidney at 6.3 uCi, iv after 0.5 hrs by liquid scintillation counting; type: ADME, organism-based; in short: as §1
# [24] = Drug uptake in Sprague-Dawley rat diaphragm at 6.3 uCi, iv after 0.5 hrs by liquid scintillation counting; type: ADME, organism-based; in short: as §1
# [25] = Drug uptake in Sprague-Dawley rat trachea at 6.3 uCi, iv after 2 hrs by liquid scintillation counting; type: ADME, organism-based; in short: as §2
# Lung [26] = assay: Drug uptake in Sprague-Dawley rat lung at 6.3 uCi, iv after 2 hrs by liquid scintillation counting; type: ADME, organism-based; in short: as §1
# Brain [27] = assay: Drug uptake in Sprague-Dawley rat brain at 6.3 uCi, iv after 2 hrs by liquid scintillation counting; type: ADME, organism-based; in short: as §1
# Spleen [28] = assay: Drug uptake in Sprague-Dawley rat spleen at 6.3 uCi, iv after 2 hrs by liquid scintillation counting; type: ADME, organism-based; in short: as §2
# Heart [29] = assay: Drug uptake in Sprague-Dawley rat heart at 6.3 uCi, iv after 0.5 hrs by liquid scintillation counting; type: ADME, organism-based; in short: as §1
# [30] = Drug uptake in Sprague-Dawley rat meninges at 6.3 uCi, iv after 0.5 hrs by liquid scintillation counting; type: ADME, organism-based; in short: as §1
structure (smiles),measurement,setting,value
C[N+](C)([14CH3])CCCCCC[N+](C)(C)[14CH3].[I-].[I-],Drug uptake,[1],1.094 % ID/g
same,Drug uptake,Testes [2],0.022 % ID/g
same,Drug uptake,Blood [3],0.31 % ID/g
same,Drug uptake,Liver [4],0.112 % ID/g
same,Drug uptake,[5],1.35 % ID/g
same,Drug uptake,Blood [6],0.02 % ID/g
same,Drug uptake,Brain [7],0.018 % ID/g
same,Drug uptake,Lung [8],0.377 % ID/g
same,Drug uptake,Pancreas [9],0.079 % ID/g
same,Drug uptake,Spleen [10],0.123 % ID/g
same,Drug uptake,Testes [11],0.097 % ID/g
same,Drug uptake,[12],0.014 % ID/g
same,Drug uptake,Pancreas [13],0.016 % ID/g
same,Drug uptake,[14],0.144 % ID/g
same,Drug uptake,Thyroid gland [15],0.206 % ID/g
same,Drug uptake,Thyroid gland [16],0.047 % ID/g
same,Drug uptake,Adrenal [17],0.104 % ID/g
same,Drug uptake,[18],0.413 % ID/g
same,Drug uptake,Adrenal [19],0.043 % ID/g
same,Drug uptake,Heart [20],0.018 % ID/g
same,Drug uptake,Liver [21],0.049 % ID/g
same,Drug uptake,Kidney [22],1.384 % ID/g
same,Drug uptake,Kidney [23],2.616 % ID/g
same,Drug uptake,[24],0.094 % ID/g
same,Drug uptake,[25],0.127 % ID/g
same,Drug uptake,Lung [26],0.137 % ID/g
same,Drug uptake,Brain [27],0.018 % ID/g
same,Drug uptake,Spleen [28],0.051 % ID/g
same,Drug uptake,Heart [29],0.145 % ID/g
same,Drug uptake,[30],0.301 % ID/g
